Source: publication PMC2787711 (Biochimica et biophysica acta, 2009)
“Also recorded” adds a separate entry of the source.

Assays:
[1] = target: bovine bc1 complex (Bos taurus, UniProt P00157+P13272); experiment: Ubiquinol-cytochrome c reductase activity of purified bc1 complex; type: biochemical; settings: for Selectivity Coefficient (comparison in words): IC50 bovine enzyme divided by IC50 yeast enzyme, Fig. 5
Outline: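 Bovine heart bc1 complex, 2.5 nM, in phosphate pH 7.0 buffer with sucrose, EDTA, azide, KCN, dodecylmaltoside and 40 µM cytochrome c at 23 °C. Enzyme preincubated 1 min with increasing test compound; started with decylbenzoquinol; cytochrome c reduction read at 550 vs 539 nm. Duplicates averaged. IC50 taken from titration curves; Selectivity Coefficient = bovine IC50 / yeast IC50.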

[2] = target: center P of the yeast cytochrome bc1 complex (Saccharomyces cerevisiae, UniProt P00163+P08067); experiment: Pre-steady-state oxidant-induced reduction of cytochrome b through center P; type: biochemical; settings: 2 µM inhibitor, bc1 complex pre-reduced with quinol, 3 µM antimycin
Outline: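 Then 3 µM antimycin and 2 µM test compound added, 1 min further. Rapid-mixed with 3 µM cytochrome c; stopped-flow rapid-scanning spectroscopy at 24 °C. Absorbance change at 562 and 578 nm extracted; 12–19 data sets averaged.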

[3] = target: center N of the yeast cytochrome bc1 complex (Saccharomyces cerevisiae, UniProt P00163+P08067); experiment: Pre-steady-state reduction of cytochrome b through center N; type: biochemical; settings: 2 µM NQ1, 3 µM stigmatellin, oxidized bc1 complex
Outline: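 Stopped-flow rapid scanning at 24 °C: 1 µM oxidized yeast bc1 complex with 3 µM stigmatellin, with or without 2 µM test compound. Rapid-mixed with 30 µM 2,3-dimethoxy-5-methyl-6-decyl-1,4-benzoquinol. Cytochrome b reduction followed as absorbance time course at 562 and 578 nm; 12–19 data sets averaged.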

[4] = system: avian malaria; settings: cited from earlier work
[5] = system: malaria; settings: cited from earlier work
[6] = cited from earlier work

Row | SMILES | Selectivity Coefficient (comparison in words) [1] | inhibition of oxidant-induced reduction of cytochrome b through center P [2] | other results
1 | CC(CCCCCC(F)(F)F)CC1=C(O)C(=O)c2ccccc2C1=O (centres unmarked) [NQ1, 2-OH-3-(2-Me-trifluorooctyl)-naphthoquinone] | higher selectivity than atovaquone | completely inhibited | effect on cytochrome b reduction through center N [3]: no effect; also recorded: identical, superimposed kinetic traces in the presence and absence
2 | CCCCCCC(C)CC1=C(O)C(=O)c2c(C)cccc2C1=O (centres unmarked) [NQ2, 2-OH-3-(2-Me-octyl)-8-Me-naphthoquinone] | higher selectivity than atovaquone |  | 
3 | Cc1cccc2c1C(=O)C(O)=C(CC(C)CCCCCC(F)(F)F)C2=O (centres unmarked) [NQ3, 2-OH-3-(2-Me-trifluorooctyl)-8-Me-naphthoquinone] | higher selectivity than atovaquone |  | 
4 | CCCCCCC(C)CC1=C(O)C(=O)c2ccccc2C1=O (centres unmarked) [S-10576] | greatest selectivity |  | Selectivity Coefficient relative to that of atovaquone ([1]; Selectivity Coefficient = IC50 bovine enzyme divided by IC50 yeast enzyme): ~10 fold; efficacy against avian malaria [4]: effective; efficacy in humans [5]: ineffective; metabolism and excretion in vivo [6]: terminal two carbons of the side chain are modified by oxidation and the resulting more water soluble compound is rapidly excreted
5 | O=C1C(O)=C([C@H]2CC[C@H](c3ccc(Cl)cc3)CC2)C(=O)c2ccccc21 [atovaquone, 2-[trans-4-(4’-chlorophenyl)cyclohexyl]-3-hydroxy-1,4-hydroxynaphthoquinone, reference compound] |  | greatly inhibited | 
